Data reported in ChEMBL document CHEMBL3867435, “Chemical Constituents of Mangifera indica and Their Antiausterity Activity against the PANC-1 Human Pancreatic Cancer Cell Line” (J Nat Prod, 2016).
Calls of active or inactive are those of the source. The calls are words filed in the database; no cut-off is given here.

Key:
[1] = (§1) Antiausteritic activity against human PANC1 cells in nutrient-deprived medium measured after 24 hrs by WST8 assay; format: functional, PANC-1
In short: (§2)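 PANC-1 (Riken BRC) kept in DMEM + 10% FBS, 37 °C, 5% CO2. Seeded 1.5 × 10^4/well, 24 h in fresh DMEM, washed twice with PBS. Serial dilutions then given in DMEM or in NDM (salts, MEM vitamins, 25 mM HEPES, pH 7.4, no glucose/amino acids/serum) for 24 h. Viability read with 10% WST-8 in DMEM, 3 h, A450, vs control and blank; mean of three wells.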

[2] = Cytotoxicity against human PANC1 cells in Dulbecco's modified Eagle medium measured after 24 hrs by WST8 assay; format: toxicity, cell-based; details: panc-1, 24 h; in short: as §2
PANC-1 [3] = assay: as §1; format: functional; in short: as §2
[4] = Induction of cell death in human PANC1 cells in nutrient-deprived medium at 5 uM up to 24 hrs by phase contrast microscopic method; format: functional, PANC-1
In short: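 PANC-1 cells from the Riken bank, grown in DMEM with 10% FBS, were plated at 3.0 × 10^6 per 35 mm dish and left to attach overnight in complete medium. After two PBS washes they were treated in nutrient-deprived medium (inorganic salts, 25 mM HEPES pH 7.4, MEM vitamins; no glucose, amino acids or serum). Cells were kept in a stage-top incubator at 37 °C and 5% CO2, with phase-contrast images every 5 min.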

PANC-1 [5] = assay: Inhibition of mobility in human PANC1 cells in nutrient-deprived medium at 5 uM measured after 6 hrs by phase contrast microscopic method; format: functional, cell-based
In short: (§3)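 Cells (3.0 × 10^6) plated in 35 mm dishes and attached overnight in complete medium. Washed twice with PBS, then treated at 5 μM in NDM. Held in a stage-top incubator at 37 °C, 5% CO2, with phase-contrast images taken every 5 min for 48 h.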

PANC-1 [6] = assay: Induction of morphological changes in human PANC1 cells in nutrient-deprived medium at 10 uM measured after 24 hrs by acridine orange/ethidium bromide-staining based fluorescence microscopy; format: functional, cell-based
In short: (§4)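 After 24 h attachment (1.5 × 10^4/well, DMEM or RPMI-1640), cells were PBS-washed twice and exposed 24 h to compound in NDM (NDM alone as control). EB/AO reagent added for 5 min. Imaged at 20× in fluorescent and phase-contrast modes: green (AO) marks live cells, red (EB) marks dead cells.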

PANC-1 [7] = assay: Induction of morphological changes in human PANC1 cells in nutrient-deprived medium assessed as plasma membrane blebbing at 5 uM measured after 9 hrs by phase contrast microscopic method; format: functional, cell-based; in short: as §3
PANC-1 [8] = assay: Induction of cell death in human PANC1 cells in nutrient-deprived medium at 10 uM measured after 24 hrs by acridine orange/ethidium bromide-staining based fluorescence microscopy; format: functional; in short: as §4
PANC-1 [9] = assay: Induction of cell death in human PANC1 cells in nutrient-deprived medium at 5 uM after 48 hrs by phase contrast microscopic method; format: functional, cell-based; in short: as §3
PANC-1 [10] = assay: Induction of morphological changes in human PANC1 cells in nutrient-deprived medium at 5 uM measured after 6 hrs by phase contrast microscopic method; format: functional, cell-based; in short: as §3

Row | Compound | PC50 [1] [µM] | Activity [2] | further results
1 | C[C@H](CC/C=C(\CO)C(=O)O)[C@H]1CC[C@@]2(C)[C@@H]3CC[C@H]4C(C)(C)C(=O)CC[C@@]45C[C@@]35CC[C@]12C | >100 | Non-Toxic | 
2 | C/C(=C\C(O)C[C@@H](C)[C@H]1CC[C@@]2(C)[C@@H]3CC[C@H]4C(C)(C)[C@@H](O)CC[C@@]45C[C@@]35CC[C@]12C)C(=O)O (stereo not given in full) | >100 | Non-Toxic | 
3 | COc1cc(C[C@H]2C(=O)OC[C@@H]2Cc2ccc(OC)c(OC)c2)ccc1O [ARCTIGENIN] | 0.8 |  | 
4 | C=C(CC[C@@H](C)[C@H]1CC[C@@]2(C)[C@@H]3CC[C@H]4C(C)(C)[C@@H](O)CC[C@@]45C[C@@]35CC[C@]12C)[C@@H](C)C(=O)O | >100 | Non-Toxic | 
5 | COc1cc(O)c(C(=O)c2ccc(O)cc2)c(O)c1 | >100 | Non-Toxic | 
6 | C=C(CC[C@@H](C)[C@H]1CC[C@@]2(C)[C@@H]3CC[C@H]4C(C)(C)[C@@H](O)CC[C@@]45C[C@@]35CC[C@]12C)C(C)CO (stereo not given in full) | >100 | Non-Toxic | 
7 | C/C(=C\CC[C@@H](C)[C@H]1CC[C@@]2(C)[C@@H]3CC[C@H]4C(C)(C)C(=O)CC[C@@]45C[C@@]35CC[C@]12C)C(=O)O [MANGIFERONIC ACID] | >100 | Non-Toxic | 
8 | COc1cc(O)c(C(=O)c2ccc(O)cc2)c(O)c1[C@@H]1O[C@H](CO)[C@@H](O)[C@H](O)[C@H]1O | >100 | Non-Toxic | 
9 | COc1cc(O)c(C(=O)c2ccc(O)cc2)c(O)c1[C@@H]1O[C@H](CO)[C@@H](O)[C@H](O)[C@H]1OC(=O)c1ccc(O)cc1 | >100 | Non-Toxic | 
10 | Nc1ccn([C@@H]2O[C@H](CO)[C@@H](O)C2(F)F)c(=O)n1 [GEMCITABINE] | > 100 |  | 
11 | C/C(=C\C(O)C[C@@H](C)[C@H]1CC[C@@]2(C)[C@@H]3CC[C@H]4C(C)(C)C(=O)CC[C@@]45C[C@@]35CC[C@]12C)C(=O)O (stereo not given in full) | 32.3 | Non-Toxic | 
12 | C[C@H](CC/C=C(\CO)C(=O)O)[C@H]1CC[C@@]2(C)[C@@H]3CC[C@H]4C(C)(C)[C@@H](O)CC[C@@]45C[C@@]35CC[C@]12C | 52.1 | Non-Toxic | 
13 | O=c1c2cc(O)c(O)cc2oc2cc(O)c([C@@H]3O[C@H](CO)[C@@H](O)[C@H](O)[C@H]3O)c(O)c12 [MANGIFERIN] | >100 | Non-Toxic | 
14 | C=C(CC[C@@H](C)[C@H]1CC[C@@]2(C)[C@@H]3CC[C@H]4C(C)(C)[C@@H](O)CC[C@@]45C[C@@]35CC[C@]12C)[C@@H](C)C(=O)OC | >100 | Non-Toxic | 
15 | CCCC/C=C\CCCCCCCCCCCC(=O)O[C@H]1CC[C@]23C[C@]24CC[C@]2(C)[C@@H]([C@H](C)CC/C=C(\C)C(=O)O)CC[C@@]2(C)[C@@H]4CC[C@H]3C1(C)C | 69.6 | Non-Toxic | 
16 | C=C(CC[C@@H](C)[C@H]1CC[C@@]2(C)[C@@H]3CC[C@H]4C(C)(C)[C@@H](OC(C)=O)CC[C@@]45C[C@@]35CC[C@]12C)C(C)C(=O)O (stereo not given in full) | 11 | Non-Toxic | Activity (PANC-1 [3]): Dose-dependent effect
17 | C/C(=C\CC[C@@H](C)[C@H]1CC[C@@]2(C)[C@@H]3CC[C@H]4C(C)(C)[C@@H](O)CC[C@@]45C[C@@]35CC[C@]12C)C(=O)O [MANGIFEROLIC ACID] | >100 | Non-Toxic | 
18 | C=C(CC[C@@H](C)[C@H]1CC[C@@]2(C)[C@@H]3CC[C@H]4C(C)(C)[C@H](O)CC[C@@]45C[C@@]35CC[C@]12C)[C@@H](C)C(=O)O | 4.8 | Non-Toxic | Activity [4]: >50%; inhibition (PANC-1 [5]): Active; Activity (PANC-1 [3]): Dose-dependent effect; Activity (PANC-1 [6]): Active; Activity (PANC-1 [7]): Active; Activity (PANC-1 [8]): Active; Activity (PANC-1 [9]): Active; Activity (PANC-1 [10]): Active
19 | COc1cc(O)c(C(=O)c2ccc(O)cc2)c(O[C@@H]2O[C@H](CO)[C@@H](O)[C@H](O)[C@H]2O)c1 [MAHKOSIDE A] | >100 | Non-Toxic | 
20 | C=C(CC[C@@H](C)[C@H]1CC[C@@]2(C)[C@@H]3CC[C@H]4C(C)(C)C(=O)CC[C@@]45C[C@@]35CC[C@]12C)[C@@H](C)C(=O)O | 44.2 | Non-Toxic | 
21 | O=c1[nH]cc(F)c(=O)[nH]1 [FLUOROURACIL] | >200 |  | 
22 | C=C(CC[C@@H](C)[C@H]1CC[C@@]2(C)[C@@H]3CC[C@H]4C(C)(C)C(=O)CC[C@@]45C[C@@]35CC[C@]12C)[C@@H](C)C(=O)OC | 22.8 | Non-Toxic | 
